Test results published in ChEMBL document CHEMBL1154676, “Synthetic mRNA splicing modulator compounds with in vivo antitumor activity” (J Med Chem, 2009).

How the values were obtained:
[1] = test system: PC-3; assay: Cytotoxicity against human PC3 cells after 72 hrs by XTT assay; assay type: functional, cell-based; details: PC-3, 72 h
In short: (§1)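 Cells grown at 37 °C, 5% CO2; HFF in DMEM with 10% FBS, PrEC in prostate epithelial growth medium. Adherent lines seeded overnight, suspension lines same day; compounds diluted from DMSO stocks into media at various final concentrations, 72 h exposure. XTT reagent added 4 h, absorbance 490 nm (reference 690 nm). Growth as % of vehicle; IC50 from sigmoidal dose-response fit; mean ± SEM, three independent experiments.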

[2] = Antitumor activity against human JeKo1 cells transplanted in NOD/SCID mouse assessed as tumor volume treated iv for 5 days relative to control; assay type: functional, JeKo-1
In short: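 Female NOD/SCID mice bearing JeKo-1 tumors transplanted day 1; IV dosing from day 4, daily for five days, at 5, 10, 25 or 50 mg/kg in 3.0% DMSO/6.5% Tween 80/5% glucose, 4 per group. Volume = (length × width²)/2, measured thrice weekly; T/C = median treated tumor volume ÷ median control volume.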

[3] = test system: OVCAR-3; assay: Growth inhibition of human OVCAR-3 cells by sulforhodamine B assay; assay type: functional
[4] = test system: BT-549; assay: Growth inhibition of human BT549 cells by sulforhodamine B assay; assay type: functional
[5] = test system: SK-MEL-2; assay: Cytotoxicity against human SK-MEL-2 cells after 72 hrs by XTT assay; assay type: functional, cell-based; details: SK-MEL-2, 72 h; in short: as §1
[6] = Cytotoxicity against human Rh41 cells after 72 hrs by XTT assay; assay type: functional, cell-based; details: Rh41, 72 h; in short: as §1
[7] = test system: NCI-H322M; assay: Growth inhibition of human NCI-H322M cells by sulforhodamine B assay; assay type: functional
[8] = test system: LOX IMVI; assay: Growth inhibition of human LOXIMVI cells by sulforhodamine B assay; assay type: functional
[9] = test system: K562; assay: Growth inhibition of human K562 cells by sulforhodamine B assay; assay type: functional
[10] = test system: Malme-3M; assay: Growth inhibition of human MALME-3M cells by sulforhodamine B assay; assay type: functional
[11] = test system: Mus musculus; assay: Toxicity in NOD/SCID mouse assessed as glucose at 5 to 50 mg/kg, […] for 5 days; assay type: organism-based; design: dose 5-50 mg/kg; details: in vivo, po, 120 h
[12] = test system: SN12C; assay: Growth inhibition of human SN12C cells by sulforhodamine B assay; assay type: functional
[13] = Cytotoxicity against human BT-14 cells after 72 hrs by XTT assay; assay type: functional, cell-based; details: BT-14, 72 h; in short: as §1
[14] = test system: HL-60(TB); assay: Growth inhibition of human HL-60(TB) cells by sulforhodamine B assay; assay type: functional
[15] = test system: Mus musculus; assay: Toxicity in NOD/SCID mouse assessed as total protein level at 5 to 50 mg/kg, […] for 5 days; assay type: organism-based; design: dose 5-50 mg/kg; details: in vivo, po, 120 h
[16] = test system: Mus musculus; assay: Toxicity in NOD/SCID mouse assessed as creatinine level at 5 to 50 mg/kg, […] for 5 days; assay type: organism-based; design: dose 5-50 mg/kg; details: in vivo, po, 120 h
[17] = test system: HCT-116; assay: Growth inhibition of human HCT116 cells by sulforhodamine B assay; assay type: functional
[18] = test system: Mus musculus; assay: Toxicity in NOD/SCID mouse assessed as total bilirubin level at 5 to 50 mg/kg, iv and po for 5 days; assay type: organism-based; design: dose 5-50 mg/kg, route oral; details: in vivo, 120 h
[19] = test system: U-251; assay: Growth inhibition of human U251 cells by sulforhodamine B assay; assay type: functional
[20] = test system: SF-295; assay: Growth inhibition of human SF295 cells by sulforhodamine B assay; assay type: functional
[21] = test system: NCI-H522; assay: Growth inhibition of human NCI-H522 cells by sulforhodamine B assay; assay type: functional
[22] = test system: SK-MEL-2; assay: Growth inhibition of human SK-MEL-2 cells by sulforhodamine B assay; assay type: functional
[23] = test system: WiDr; assay: Cytotoxicity against human WiDr cells after 72 hrs by XTT assay; assay type: functional, cell-based; in short: as §1
[24] = test system: CAKI-1; assay: Growth inhibition of human Caki1 cells by sulforhodamine B assay; assay type: functional
[25] = test system: PANC-1; assay: Cytotoxicity against human PANC1 cells after 72 hrs by XTT assay; assay type: functional, cell-based; details: PANC-1, 72 h; in short: as §1
[26] = test system: SK-OV-3; assay: Growth inhibition of human SKOV3 cells by sulforhodamine B assay; assay type: functional
[27] = test system: UACC-257; assay: Growth inhibition of human UACC257 cells by sulforhodamine B assay; assay type: functional
[28] = test system: Mus musculus; assay: Toxicity in NOD/SCID mouse assessed as calcium level at 5 to 50 mg/kg, iv and po for 5 days; assay type: organism-based; design: dose 5-50 mg/kg, route oral; details: in vivo, 120 h
[29] = test system: HFF; assay: Cytotoxicity against HFF cells after 72 hrs by XTT assay; assay type: cell-based; details: Homo sapiens; in short: as §1
[30] = test system: Mus musculus; assay: Toxicity in NOD/SCID mouse assessed as globulin level at 5 to 50 mg/kg, […] for 5 days; assay type: organism-based; design: dose 5-50 mg/kg; details: in vivo, po, 120 h
[31] = test system: UO-31; assay: Growth inhibition of human UO31 cells by sulforhodamine B assay; assay type: functional
[32] = test system: SF-268; assay: Growth inhibition of human SF268 cells by sulforhodamine B assay; assay type: functional
[33] = test system: RXF 393; assay: Growth inhibition of human RXF393 cells by sulforhodamine B assay; assay type: functional
[34] = test system: Mus musculus; assay: Toxicity in NOD/SCID mouse assessed as complete blood counts level at 5 to 50 mg/kg, […] for 5 days; assay type: organism-based; design: dose 5-50 mg/kg; details: in vivo, po, 120 h
[35] = test system: 786-0; assay: Growth inhibition of human 786-0 cells by sulforhodamine B assay; assay type: functional
[36] = test system: MDA-MB-231; assay: Growth inhibition of human MDA-MB-231 cells by sulforhodamine B assay; assay type: functional
[37] = test system: T47D; assay: Growth inhibition of human T47D cells by sulforhodamine B assay; assay type: functional
[38] = Growth inhibition of human MDA-MB-436 cells by sulforhodamine B assay; assay type: functional
[39] = read-out: Log10GI50 (converted)
[40] = read-out: Log10LC50 (converted)

SMILES: CC(/C=C/[C@@H]1C[C@]2(CO2)CC(C)(C)O1)=C\C[C@H]1CC[C@@H](NC(=O)/C=C\[C@H](C)OC(=O)C(C)C)CC1
- IC50 [1]: 2200 nM
- T/C [2]: <=42%
- GI50 [3, 39]: 229 nM
- CC50 [3, 40]: > 100000 nM
- TGI ([3]; read-out: Log10TGI (converted)): 3470 nM
- GI50 [4, 39]: 138 nM
- CC50 [4, 40]: > 100000 nM
- TGI ([4]; read-out: Log10TGI (converted)): 776 nM
- IC50 [5]: 290 nM
- IC50 [6]: 550 nM
- GI50 [7, 39]: 2000 nM
- CC50 [7, 40]: > 100000 nM
- TGI ([7]; read-out: Log10TGI (converted)): 22400 nM
- GI50 [8, 39]: 79.4 nM
- CC50 [8, 40]: 55000 nM
- GI50 [9, 39]: 45.7 nM
- CC50 [9, 40]: > 100000 nM
- TGI ([9]; read-out: Log10TGI (converted)): > 100000 nM
- GI50 [10, 39]: 1380 nM
- CC50 [10, 40]: > 100000 nM
- TGI ([10]; read-out: Log10TGI (converted)): 61700 nM
- Activity [11]: Non-toxic
- GI50 [12, 39]: 1230 nM
- CC50 [12, 40]: > 100000 nM
- TGI ([12]; read-out: Log10TGI (converted)): > 100000 nM
- IC50 [13]: 1340 nM
- GI50 [14, 39]: 129 nM
- CC50 [14, 40]: 74100 nM
- TGI ([14]; read-out: Log10TGI (converted)): 525 nM
- Activity [15]: Non-toxic
- Activity [16]: Non-toxic
- GI50 [17, 39]: 70.8 nM
- CC50 [17, 40]: > 100000 nM
- TGI ([17]; read-out: Log10TGI (converted)): > 100000 nM
- Activity [18]: Non-toxic
- GI50 [19, 39]: 363 nM
- CC50 [19, 40]: > 100000 nM
- TGI ([19]; read-out: Log10TGI (converted)): > 100000 nM
- GI50 [20, 39]: 339 nM
- CC50 [20, 40]: > 100000 nM
- TGI ([20]; read-out: Log10TGI (converted)): 2510 nM
- GI50 [21, 39]: 316 nM
- CC50 [21, 40]: 5370 nM
- TGI ([21]; read-out: Log10TGI (converted)): > 100000 nM
- GI50 [22, 39]: 257 nM
- CC50 [22, 40]: > 100000 nM
- TGI ([22]; read-out: Log10TGI (converted)): 3550 nM
- IC50 [23]: 910 nM
- GI50 [24, 39]: 302 nM
- CC50 [24, 40]: > 100000 nM
- TGI ([24]; read-out: Log10TGI (converted)): 2140 nM
- IC50 [25]: 3870 nM
- GI50 [26, 39]: 912 nM
- CC50 [26, 40]: > 100000 nM
- TGI ([26]; read-out: Log10TGI (converted)): > 100000 nM
- GI50 [27, 39]: 3630 nM
- CC50 [27, 40]: > 100000 nM
- TGI ([27]; read-out: Log10TGI (converted)): 45700 nM
- Activity [28]: Non-toxic
- IC50 [29]: > 10000 nM
- Activity [30]: Non-toxic
- GI50 [31, 39]: 3980 nM
- CC50 [31, 40]: > 100000 nM
- TGI ([31]; read-out: Log10TGI (converted)): > 100000 nM
- GI50 [32, 39]: 263 nM
- CC50 [32, 40]: > 100000 nM
- TGI ([32]; read-out: Log10TGI (converted)): > 100000 nM
- GI50 [33, 39]: 229 nM
- CC50 [33, 40]: > 100000 nM
- TGI ([33]; read-out: Log10TGI (converted)): 1820 nM
- Activity [34]: Non-toxic
- GI50 [35, 39]: 2630 nM
- CC50 [35, 40]: > 100000 nM
- TGI ([35]; read-out: Log10TGI (converted)): > 100000 nM
- GI50 [36, 39]: 955 nM
- CC50 [36, 40]: > 100000 nM
- TGI ([36]; read-out: Log10TGI (converted)): > 100000 nM
- GI50 [37, 39]: 389 nM
- CC50 [37, 40]: > 100000 nM
- TGI ([37]; read-out: Log10TGI (converted)): 14500 nM
- GI50 [38, 39]: 229 nM
- CC50 [38, 40]: > 100000 nM
- TGI ([38]; read-out: Log10TGI (converted)): 16200 nM
